Source: ChEMBL document CHEMBL3124866, “Small molecular antibacterial peptoid mimics: the simpler the better!” (J Med Chem, 2014)
Active and inactive are the calls of the source. The rule behind the calls is not given here.

Legend:
[1] = system: Escherichia coli; assay: Ratio of MSI-78 MIC to compound MIC for Escherichia coli; format: functional
[2] = system: Staphylococcus aureus; assay: Antibacterial activity against drug-sensitive Staphylococcus aureus MTCC 737 after 24 hrs by broth microdilution assay; format: functional; settings: MTCC 737, 24 h
Method in brief: (§1)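 Bacteria grown 6 h to ~10^9 cfu/mL and diluted to 10^5 cfu/mL in nutrient media. Growth media were LB (E. coli), yeast-dextrose broth (S. aureus, P. aeruginosa) and BHI (E. faecium). Compound was serially diluted in water and added 1:3 to bacteria, then incubated 37 °C for 24 h with OD600 read-out. Triplicate ODs were sigmoid-fitted; MIC was taken where OD matched the no-bacteria control. At least two independent experiments.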

[3] = system: Escherichia coli; assay: Antibacterial activity against drug-sensitive Escherichia coli MTCC 443 after 24 hrs by broth microdilution assay; format: functional; settings: MTCC 443, 24 h; method in brief: as §1
[4] = system: Klebsiella pneumoniae; assay: Antibacterial activity against beta-lactam-resistant Klebsiella pneumoniae ATCC 700603 after 24 hrs by broth microdilution assay; format: functional; settings: ATCC 700603, 24 h
Method in brief: (§2)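 MIC by broth microdilution. Cultures were grown 6 h to ~10^9 cfu/mL, then diluted to 10^5 cfu/mL. Media: yeast-dextrose broth for MRSA, BHI for VRE, and beef extract/peptone nutrient broth for K. pneumoniae. Compounds were serially diluted in water, 50 µL added to 150 µL cells, and incubated 24 h at 37 °C. OD600 triplicates were sigmoid-fitted; MIC is the point where OD equals the no-bacteria control. Mean ± SEM of ≥2 experiments.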

[5] = Hemolytic activity in human erythrocytes after 1 hr by spectrophotometric analysis; format: ADME, cell-based, Erythrocyte
Method in brief: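 Heparinized fresh human erythrocytes at 5 vol% in PBS pH 7.4 were mixed 3:1 with serially diluted compound and held 1 h at 37 °C. Plates were centrifuged and supernatant A540 read. Hemolysis was scaled between an untreated control and a Triton X-100 (100% lysis) control. HC50 is the mean of at least two independent triplicate experiments.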

[6] = system: Pseudomonas aeruginosa; assay: Antibacterial activity against drug-sensitive Pseudomonas aeruginosa ATCC 4676 after 24 hrs by broth microdilution assay; format: functional; settings: ATCC 4676, 24 h; method in brief: as §1
[7] = system: Enterococcus faecium; assay: Antibacterial activity against vancomycin-resistant Enterococcus faecium ATCC 51559 after 24 hrs by broth microdilution assay; format: functional; settings: ATCC 51559, 24 h; method in brief: as §2
[8] = system: Enterococcus faecium; assay: Antibacterial activity against drug-sensitive Enterococcus faecium ATCC 19634 after 24 hrs by broth microdilution assay; format: functional; settings: ATCC 19634, 24 h; method in brief: as §1
[9] = Retention time of the compound by HPLC analysis; format: physicochemical
[10] = system: Staphylococcus aureus; assay: Antibacterial activity against methicillin-resistant Staphylococcus aureus ATCC 33591 after 24 hrs by broth microdilution assay; format: functional; settings: ATCC 33591, 24 h; method in brief: as §2
[11] = system: Staphylococcus aureus; assay: Antibacterial activity against drug-sensitive Staphylococcus aureus MTCC 737 assessed as inner cytoplasmic membrane permeabilization at MIC measured up to 10 mins by propidium iodide staining-based fluorescence assay; format: functional, organism-based
Method in brief: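 Mid-log S. aureus were harvested, washed and resuspended in 5 mM HEPES/5 mM glucose pH 7.2 containing 15 µM propidium iodide. Compound was added and PI uptake followed as fluorescence increase (ex 535 nm, em 617 nm) for 10 min.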

[12] = system: Escherichia coli; assay: Antibacterial activity against drug-sensitive Escherichia coli MTCC 443 assessed as outer cytoplasmic membrane permeabilization at MIC measured up to 10 mins by N-phenylnaphthylamine dye-based fluorescence assay; format: functional, organism-based
Method in brief: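 Mid-log E. coli (6 h, 10^8 cells/mL) were washed and resuspended in 5 mM glucose/5 mM HEPES pH 7.2 with 10 µM NPN. Compound was added in water. Outer membrane uptake of NPN was followed as fluorescence increase (ex 350 nm, em 420 nm) for 10 min.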

[13] = Therapeutic index, ratio of HC50 for human erythrocytes to MIC for drug-sensitive Pseudomonas aeruginosa ATCC 4676; settings: read-out: TI
[14] = Stability of the compound assessed as trypsin (unknown origin)-mediated drug degradation at 1 mg/ml up to 24 hrs by LC-MS analysis; format: ADME; settings: human
Method in brief: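 Compound at 1 mg/mL (solution before mixing) was incubated with trypsin in 0.1 M NH4HCO3 at 37 °C. Aliquots were taken from 0 min to 24 h, diluted with water and analyzed by LC-MS for new products and total ion current. A no-trypsin control was sampled at 0 and 24 h.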

[15] = system: Escherichia coli; assay: Antibacterial activity against drug-sensitive Escherichia coli MTCC 443 assessed as merging of dead bacteria with each other at 10 X MIC after 2 hrs by field-emission scanning electron microscopic analysis; format: functional, organism-based
Method in brief: (§3)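 Cells grown 6 h (E. coli in LB, S. aureus in yeast-dextrose broth) were resuspended at 10^6 cells/mL in nutrient media pH 7.4. They were treated at 10× MIC at 37 °C for 2 h with 250 rpm shaking, beside an untreated control. Cells were pelleted, dehydrated through a 30–100% ethanol series and dried on silicon wafer. S. aureus was sputter-coated; E. coli was imaged uncoated by FESEM.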

[16] = system: Staphylococcus aureus; assay: Antibacterial activity against drug-sensitive Staphylococcus aureus MTCC 737 preincubated for 3 hrs in 50% human plasma measured after 24 hrs by broth microdilution assay; format: functional; settings: MTCC 737, Plasma
Method in brief: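 Plasma was separated by centrifuging fresh human blood. Compound at 1600 µg/mL in 50% plasma was preincubated at 37 °C for 0, 3 or 6 h. Two-fold dilutions were added 1:3 to S. aureus at 10^5 cfu/mL and incubated 37 °C for 24 h. MIC was read by OD as in the broth assay.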

[17] = system: Escherichia coli; assay: Antibacterial activity against drug-sensitive Escherichia coli MTCC 443 at MIC measured […] by DiSC3(5) dye-based fluorimetric analysis; format: functional, organism-based
Method in brief: (§4)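 Mid-log cells were washed and resuspended at 10^8 cfu/mL in 5 mM glucose, 5 mM HEPES and 100 mM KCl (1:1:1). They were loaded with 2 µM DiSC3(5) for 10 min (S. aureus) or 20 min (P. aeruginosa, E. coli), then stabilized 2 min at room temperature. Compound was added and depolarization read as fluorescence increase (ex 622 nm, em 670 nm) over 10 min.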

[18] = system: Staphylococcus aureus; assay: Bactericidal activity against drug-sensitive Staphylococcus aureus MTCC 737 at 2 X MIC after 24 hrs by time-kill assay; format: functional, organism-based
Method in brief: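 S. aureus at ~1.8×10^6 CFU/mL in fresh media was exposed at MIC and 2× MIC. Samples were taken at 0, 1, 2, 3, 6 and 24 h and serially diluted 10-fold in 0.9% saline. They were plated on yeast-dextrose agar at 37 °C overnight, and colonies were counted as log10 CFU/mL.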

[19] = system: Escherichia coli; assay: Antibacterial activity against drug-sensitive Escherichia coli MTCC 443 assessed as disruption of cell membrane at 10 X MIC after 2 hrs by field-emission scanning electron microscopic analysis; format: functional, organism-based; method in brief: as §3
[20] = system: Staphylococcus aureus; assay: Antibacterial activity against drug-sensitive Staphylococcus aureus MTCC 737 assessed as cytoplasmic membrane depolarization at MIC measured up to 12 mins by DiSC3(5) dye-based fluorimetric analysis; format: functional, organism-based; method in brief: as §4
[21] = system: Staphylococcus aureus; assay: Antibacterial activity against drug-sensitive Staphylococcus aureus MTCC 737 assessed as formation of blebs and holes at 10 X MIC after 2 hrs by field-emission scanning electron microscopic analysis; format: functional, organism-based; method in brief: as §3
[22] = system: Staphylococcus aureus; assay: Antibacterial activity against drug-sensitive Staphylococcus aureus MTCC 737 assessed as change in cell membrane morphology at 10 X MIC after 1.5 hrs by SYTO and propidium iodide staining-based fluorescence microscopic analysis; format: functional, organism-based
Method in brief: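 Suspension at 10^9 cells/mL was treated at 10× MIC for 1.5 h, beside an untreated control. Cells were pelleted, resuspended in PBS and mixed with a probe mix of 3.0 µM SYTO 9 and 15.0 µM PI. After 15 min in the dark, cells were examined by fluorescence microscopy.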

Structure (SMILES) | MIC [2] [µg/mL] | MIC [3] [µg/mL] | MIC [4] [µg/mL] | HC50 at 1 h [5] [µg/mL] | MIC [6] [µg/mL] | MIC [7] [µg/mL] | MIC [8] [µg/mL] | Retention_time [9] [min] | MIC [10] [µg/mL] | also measured
CCCCCCCCN(Cc1c2ccccc2c(Cl)c2ccccc12)C(=O)[C@@H](N)CCCCN.O=C(O)C(F)(F)F.O=C(O)C(F)(F)F | 2.2 | 2.9 | 4.3 | 64 | 3.8 | 3 | 2.5 | 14.6 | 2.3 | Ratio [1]: 5
CCCCCCN(Cc1cccc2ccccc12)C(=O)[C@@H](N)CCCCN.O=C(O)C(F)(F)F.O=C(O)C(F)(F)F | 20 | 25 | 100 | 508 | 11 | 54 | 34 | 11.8 | 65 | Activity [11]: Active; Activity [12]: Active; selectivity ratio [13]: 50; Stability [14]: Stable; Activity [15]: Active; MIC [16]: 30 µg/mL; Activity [17]: Active; Activity [18]: Active; Activity [19]: Active; Activity [20]: Active; Activity [21]: Active; Activity [22]: Active
CCCCCCCCCCCCCCN(Cc1ccccc1)C(=O)[C@@H](N)CCCCN.O=C(O)C(F)(F)F.O=C(O)C(F)(F)F | 3.1 | 3.1 | 4 | 50 | 2.8 | 2.5 | 2 | 15.8 | 2.5 | 
CCN(Cc1c2ccccc2c(Cl)c2ccccc12)C(=O)[C@@H](N)CCCCN.O=C(O)C(F)(F)F.O=C(O)C(F)(F)F | 11 | 25 | 31 | 118 | 4 | 7.2 | 13.6 | 11.8 | 21 | 
CCCCCCCCCCCCN(Cc1cccc2ccccc12)C(=O)[C@@H](N)CCCCN.O=C(O)C(F)(F)F.O=C(O)C(F)(F)F | 3 | 3.1 | 4 | 56 | 3.2 | 3.4 | 1.6 | 15.1 | 2.7 | 
CCCCCCCCCCN(Cc1cccc2ccccc12)C(=O)[C@@H](N)CCCCN.O=C(O)C(F)(F)F.O=C(O)C(F)(F)F | 2.5 | 4 | 5.8 | 54 | 3 | 1.6 | 3.5 | 14.2 | 2.6 | 
CCCCN(Cc1c2ccccc2c(Cl)c2ccccc12)C(=O)[C@@H](N)CCCCN.O=C(O)C(F)(F)F.O=C(O)C(F)(F)F | 5.3 | 4.8 | 17 | 91 | 1.9 | 5.3 | 4.5 | 12.4 | 6.3 | 
CCCCCCCCCCN(Cc1c2ccccc2c(Cl)c2ccccc12)C(=O)[C@@H](N)CCCCN.O=C(O)C(F)(F)F.O=C(O)C(F)(F)F | 7.1 | 26 | 7.6 | 71 | 11 | 5.6 | 4.9 | 15.6 | 4.6 | 
